Test results: the M2OR odorant receptor database
Where a chain is given by its changes, count along the chain named.

Legend:
Settings in all cases: stereoisomer not certain
OR10A2 (Homo sapiens) = target: T1, OR10A2 (Homo sapiens) (UniProt Q9H208)
T1 sequence (whole entry): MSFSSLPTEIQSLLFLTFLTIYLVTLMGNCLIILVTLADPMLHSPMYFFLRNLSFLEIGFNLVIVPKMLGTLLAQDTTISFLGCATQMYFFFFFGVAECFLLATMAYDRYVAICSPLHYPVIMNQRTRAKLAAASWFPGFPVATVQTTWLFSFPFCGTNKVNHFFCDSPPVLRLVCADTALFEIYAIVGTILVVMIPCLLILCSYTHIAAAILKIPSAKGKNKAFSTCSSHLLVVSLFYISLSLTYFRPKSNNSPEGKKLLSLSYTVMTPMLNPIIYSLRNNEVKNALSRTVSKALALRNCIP
Summary of the method: (§1)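 Transient luciferase assays in mammalian cell lines were common, though methods varied by source. The values come from published papers and their supplementary material, with extra details from the original authors when needed. Responsive refers to a measured signal the original authors judged statistically different from baseline, and non-responsive (inactive) to the remainder.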

O5AN1 = tested on: T2, O5AN1
T2 sequence (whole entry): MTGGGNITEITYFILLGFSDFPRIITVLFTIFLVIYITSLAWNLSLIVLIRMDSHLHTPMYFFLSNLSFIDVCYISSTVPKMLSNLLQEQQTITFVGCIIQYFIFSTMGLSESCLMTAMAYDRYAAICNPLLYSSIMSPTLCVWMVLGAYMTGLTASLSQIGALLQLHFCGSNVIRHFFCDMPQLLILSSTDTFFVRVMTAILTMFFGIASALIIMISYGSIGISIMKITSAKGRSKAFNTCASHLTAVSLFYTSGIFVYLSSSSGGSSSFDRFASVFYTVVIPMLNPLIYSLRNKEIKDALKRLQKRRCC
Summary of the method: as §1

O56A4 I247V = tested on: T3, O56A4 I247V
T3 sequence (whole entry): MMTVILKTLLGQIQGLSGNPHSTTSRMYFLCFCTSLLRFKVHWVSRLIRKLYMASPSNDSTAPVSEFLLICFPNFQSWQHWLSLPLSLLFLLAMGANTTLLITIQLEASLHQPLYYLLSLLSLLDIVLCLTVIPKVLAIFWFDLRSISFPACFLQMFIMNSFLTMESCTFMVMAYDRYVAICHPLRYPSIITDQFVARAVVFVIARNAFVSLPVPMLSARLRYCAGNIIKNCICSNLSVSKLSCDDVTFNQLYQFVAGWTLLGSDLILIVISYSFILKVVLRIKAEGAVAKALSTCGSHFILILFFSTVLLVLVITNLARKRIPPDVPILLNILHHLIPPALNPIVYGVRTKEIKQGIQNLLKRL
Summary of the method: as §1

O56A4 = tested on: T4, O56A4
T4 sequence (whole entry): T3 sequence (whole entry) with V247I
Summary of the method: as §1

O56A5 V104L = tested on: T5, O56A5 V104L
T5 sequence (whole entry): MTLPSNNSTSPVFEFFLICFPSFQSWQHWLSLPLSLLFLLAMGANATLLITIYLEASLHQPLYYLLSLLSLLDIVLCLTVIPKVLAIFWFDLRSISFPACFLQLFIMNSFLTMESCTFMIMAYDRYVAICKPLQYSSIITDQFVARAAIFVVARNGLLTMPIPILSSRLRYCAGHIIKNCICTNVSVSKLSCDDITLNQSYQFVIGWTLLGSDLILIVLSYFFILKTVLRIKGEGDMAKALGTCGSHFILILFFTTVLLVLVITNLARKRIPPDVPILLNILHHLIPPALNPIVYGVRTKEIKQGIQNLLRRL
Summary of the method: as §1

O56B1 C106R L214F = tested on: T6, O56B1 C106R L214F
T6 sequence (whole entry): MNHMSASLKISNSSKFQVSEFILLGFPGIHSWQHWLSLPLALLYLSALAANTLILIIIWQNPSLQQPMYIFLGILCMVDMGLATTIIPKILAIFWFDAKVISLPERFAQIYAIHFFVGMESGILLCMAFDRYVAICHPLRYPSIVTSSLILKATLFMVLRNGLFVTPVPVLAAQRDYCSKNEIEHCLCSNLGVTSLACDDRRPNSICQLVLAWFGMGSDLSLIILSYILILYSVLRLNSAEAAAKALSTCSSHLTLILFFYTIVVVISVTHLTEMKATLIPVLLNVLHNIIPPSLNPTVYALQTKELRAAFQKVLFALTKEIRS
Summary of the method: as §1

O56B1 L214F = tested on: T7, O56B1 L214F
T7 sequence (whole entry): T6 sequence (whole entry) with R106C
Summary of the method: as §1

O56B4 = tested on: T8, O56B4
T8 sequence (whole entry): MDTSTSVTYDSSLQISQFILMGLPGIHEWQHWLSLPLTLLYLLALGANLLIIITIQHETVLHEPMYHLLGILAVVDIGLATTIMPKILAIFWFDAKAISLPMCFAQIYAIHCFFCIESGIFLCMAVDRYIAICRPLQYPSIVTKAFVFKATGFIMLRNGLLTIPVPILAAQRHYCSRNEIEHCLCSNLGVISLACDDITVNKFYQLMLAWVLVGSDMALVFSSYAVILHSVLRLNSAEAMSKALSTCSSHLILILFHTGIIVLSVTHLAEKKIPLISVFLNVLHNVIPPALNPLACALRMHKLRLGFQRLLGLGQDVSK
Summary of the method: as §1

O5AC2 = tested on: T9, O5AC2
T9 sequence (whole entry): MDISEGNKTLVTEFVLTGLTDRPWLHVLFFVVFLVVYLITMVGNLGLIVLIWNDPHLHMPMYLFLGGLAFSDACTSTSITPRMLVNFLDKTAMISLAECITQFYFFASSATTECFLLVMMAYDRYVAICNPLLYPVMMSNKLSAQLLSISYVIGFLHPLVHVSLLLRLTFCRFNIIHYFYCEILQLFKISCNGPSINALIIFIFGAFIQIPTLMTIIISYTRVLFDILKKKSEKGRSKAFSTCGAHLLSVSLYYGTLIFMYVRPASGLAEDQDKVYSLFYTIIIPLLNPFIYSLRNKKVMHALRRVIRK
Summary of the method: as §1

O5AK2 M92I = tested on: T10, O5AK2 M92I
T10 sequence (whole entry): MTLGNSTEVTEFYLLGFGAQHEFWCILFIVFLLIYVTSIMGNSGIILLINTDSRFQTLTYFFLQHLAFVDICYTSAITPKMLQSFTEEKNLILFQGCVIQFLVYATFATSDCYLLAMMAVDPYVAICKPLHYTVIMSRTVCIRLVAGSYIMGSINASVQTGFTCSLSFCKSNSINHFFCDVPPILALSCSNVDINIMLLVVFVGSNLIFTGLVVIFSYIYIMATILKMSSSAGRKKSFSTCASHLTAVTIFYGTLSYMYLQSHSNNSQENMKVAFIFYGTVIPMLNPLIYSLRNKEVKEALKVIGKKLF
Summary of the method: as §1

O5AN1 C142Y L289F = tested on: T11, O5AN1 C142Y L289F
T11 sequence (whole entry): T2 sequence (whole entry) with T26K, C142Y, S159F, S190C, R197Q, I214V, S221Y, L289F, R309K
Summary of the method: as §1

O5AN1 L289F = tested on: T12, O5AN1 L289F
T12 sequence (whole entry): T2 sequence (whole entry) with T26K, S159F, S190C, R197Q, I214V, S221Y, L289F, R309K
Summary of the method: as §1

O5AP2 A105T = tested on: T13, O5AP2 A105T
T13 sequence (whole entry): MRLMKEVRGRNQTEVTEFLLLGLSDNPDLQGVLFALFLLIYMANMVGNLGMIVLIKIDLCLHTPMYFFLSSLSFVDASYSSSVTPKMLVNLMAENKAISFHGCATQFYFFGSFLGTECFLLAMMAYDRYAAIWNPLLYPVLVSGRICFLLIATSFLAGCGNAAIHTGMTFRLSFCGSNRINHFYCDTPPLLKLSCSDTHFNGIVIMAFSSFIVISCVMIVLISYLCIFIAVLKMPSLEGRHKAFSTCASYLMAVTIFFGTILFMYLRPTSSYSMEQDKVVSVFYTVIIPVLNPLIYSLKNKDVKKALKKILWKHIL
Summary of the method: as §1

O5AU1 = tested on: T14, O5AU1
T14 sequence (whole entry): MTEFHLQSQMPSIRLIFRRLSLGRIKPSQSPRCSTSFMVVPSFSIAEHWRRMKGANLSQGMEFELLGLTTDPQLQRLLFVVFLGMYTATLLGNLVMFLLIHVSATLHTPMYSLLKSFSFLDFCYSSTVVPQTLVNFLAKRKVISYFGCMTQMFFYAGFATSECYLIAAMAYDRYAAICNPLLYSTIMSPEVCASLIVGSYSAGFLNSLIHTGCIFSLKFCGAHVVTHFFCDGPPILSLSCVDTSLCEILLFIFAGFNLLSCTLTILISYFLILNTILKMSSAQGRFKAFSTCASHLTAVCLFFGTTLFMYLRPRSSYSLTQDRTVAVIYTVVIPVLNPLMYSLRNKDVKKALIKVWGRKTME
Summary of the method: as §1

O5H14 = tested on: T15, O5H14
T15 sequence (whole entry): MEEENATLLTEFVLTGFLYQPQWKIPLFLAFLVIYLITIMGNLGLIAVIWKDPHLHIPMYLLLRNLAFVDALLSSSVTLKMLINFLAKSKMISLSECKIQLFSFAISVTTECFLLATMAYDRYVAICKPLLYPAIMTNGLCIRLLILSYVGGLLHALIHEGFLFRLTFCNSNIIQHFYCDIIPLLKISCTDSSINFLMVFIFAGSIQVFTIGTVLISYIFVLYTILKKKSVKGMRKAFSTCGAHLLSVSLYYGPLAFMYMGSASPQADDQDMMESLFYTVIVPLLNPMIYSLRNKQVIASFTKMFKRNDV
Summary of the method: as §1

O5H15 V108I S148T T167S = tested on: T16, O5H15 V108I S148T T167S
T16 sequence (whole entry): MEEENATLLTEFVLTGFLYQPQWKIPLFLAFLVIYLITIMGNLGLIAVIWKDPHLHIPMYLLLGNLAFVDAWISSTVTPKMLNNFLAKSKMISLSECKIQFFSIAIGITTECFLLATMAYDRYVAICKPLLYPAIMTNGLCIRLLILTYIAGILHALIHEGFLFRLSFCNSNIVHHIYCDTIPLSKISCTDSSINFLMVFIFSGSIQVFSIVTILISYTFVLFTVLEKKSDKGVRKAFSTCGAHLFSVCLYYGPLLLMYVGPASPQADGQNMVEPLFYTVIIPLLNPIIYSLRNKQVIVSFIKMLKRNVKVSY
Summary of the method: as §1

O6C65 T222A = tested on: T17, O6C65 T222A
T17 sequence (whole entry): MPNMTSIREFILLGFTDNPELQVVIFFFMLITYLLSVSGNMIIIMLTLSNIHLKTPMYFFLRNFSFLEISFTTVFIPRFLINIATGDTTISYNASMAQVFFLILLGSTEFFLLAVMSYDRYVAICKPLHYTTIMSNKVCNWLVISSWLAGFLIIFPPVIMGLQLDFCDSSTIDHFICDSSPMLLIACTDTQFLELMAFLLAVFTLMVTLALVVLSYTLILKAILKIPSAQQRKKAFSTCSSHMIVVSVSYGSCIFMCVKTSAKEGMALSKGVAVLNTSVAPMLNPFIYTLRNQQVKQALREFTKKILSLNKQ
Summary of the method: as §1

O6C70 L181P = tested on: T18, O6C70 L181P
T18 sequence (whole entry): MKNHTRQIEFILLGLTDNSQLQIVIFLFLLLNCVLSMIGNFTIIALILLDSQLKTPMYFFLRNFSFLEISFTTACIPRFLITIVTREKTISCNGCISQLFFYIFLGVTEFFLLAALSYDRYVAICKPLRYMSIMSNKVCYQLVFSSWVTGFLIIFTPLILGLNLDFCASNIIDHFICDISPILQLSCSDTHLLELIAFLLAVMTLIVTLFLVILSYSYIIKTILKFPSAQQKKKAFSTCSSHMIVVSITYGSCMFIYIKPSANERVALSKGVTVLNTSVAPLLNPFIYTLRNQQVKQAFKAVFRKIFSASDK
Summary of the method: as §1

O7E24 S193F P242S = tested on: T19, O7E24 S193F P242S
T19 sequence (whole entry): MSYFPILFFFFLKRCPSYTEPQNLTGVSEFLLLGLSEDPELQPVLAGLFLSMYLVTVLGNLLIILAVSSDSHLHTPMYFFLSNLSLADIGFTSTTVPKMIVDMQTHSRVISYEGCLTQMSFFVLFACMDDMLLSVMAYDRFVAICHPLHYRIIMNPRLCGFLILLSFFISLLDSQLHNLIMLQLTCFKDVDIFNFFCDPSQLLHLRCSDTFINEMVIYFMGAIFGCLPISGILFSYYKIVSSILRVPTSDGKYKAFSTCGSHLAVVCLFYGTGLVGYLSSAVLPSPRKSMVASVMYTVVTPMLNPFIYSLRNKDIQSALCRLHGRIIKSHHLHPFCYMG
Summary of the method: as §1

O7E24 = tested on: T20, O7E24
T20 sequence (whole entry): T19 sequence (whole entry) with F193S
Summary of the method: as §1

Measured: odorant receptor agonist call

CCCCCC(S)C(C)CO (stereo unspecified)
inactive: OR10A2 (Homo sapiens)

O=C1CCCCCCC=CCCCCCCC1
active: O5AN1

CC1CC=CCCCCCCCCC(=O)C1 (stereo unspecified)
active: O5AN1

CC1CCCCCCCCCCCC(=O)C1 (stereo unspecified)
active: O5AN1

CCCCCCCCCCCCCC(C)=O
inactive: O5AN1

CCC(=O)OCC(C)(C)OC(C)C1CCCC(C)(C)C1 (stereo unspecified)
inactive: O5AN1

CC1CC=CCCCCCCCCCC(=O)C1 (stereo unspecified)
active: O5AN1

CC1=C(O)C(=O)C(C)O1 (stereo unspecified)
inactive: O56A4 I247V | O56A4 | O56A5 V104L | O56B1 C106R L214F | O56B1 L214F | O56B4 | O5AC2 | O5AK2 M92I | O5AN1 C142Y L289F | O5AN1 L289F | O5AP2 A105T | O5AU1 | O5H14 | O5H15 V108I S148T T167S | O6C65 T222A | O6C70 L181P | O7E24 S193F P242S | O7E24 | OR10A2 (Homo sapiens)
